From PubChem
The list is not random: actives were taken first. Their share in the collection is about 4.3%.
FLuc inh counter: firefly luciferase enzyme inhibitors, primary screen, artefact control for luciferase-based inhibitor screens, biochemical, luminescence, ATPLite | Luciferin 4-monooxygenase (Photinus pyralis), P08659 | 10 min | inhibition, % at 10 µM | hit rate 1.5% among 200,000 | AID 1006, 2008;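 active means inhibition above about 50% when tested at 10 µM, limit read from the data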
Target sequence (P08659 whole entry, looked up): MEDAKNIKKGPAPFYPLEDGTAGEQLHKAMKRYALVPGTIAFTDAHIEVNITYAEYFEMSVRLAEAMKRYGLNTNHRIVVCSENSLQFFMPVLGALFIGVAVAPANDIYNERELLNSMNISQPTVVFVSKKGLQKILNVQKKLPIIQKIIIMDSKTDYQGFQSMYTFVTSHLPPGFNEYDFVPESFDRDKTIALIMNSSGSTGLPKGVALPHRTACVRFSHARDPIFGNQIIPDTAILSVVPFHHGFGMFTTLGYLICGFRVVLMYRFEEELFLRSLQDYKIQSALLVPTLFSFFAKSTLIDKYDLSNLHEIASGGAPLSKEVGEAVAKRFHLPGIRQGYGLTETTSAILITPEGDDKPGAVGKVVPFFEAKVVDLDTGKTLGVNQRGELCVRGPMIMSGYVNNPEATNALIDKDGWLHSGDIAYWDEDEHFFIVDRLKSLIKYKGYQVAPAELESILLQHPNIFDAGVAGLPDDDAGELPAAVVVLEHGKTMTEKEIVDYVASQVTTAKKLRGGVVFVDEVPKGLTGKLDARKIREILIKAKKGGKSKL
NF-kB neuron act: activators of NF-kB expression in neurons, primary screen, cell-based, HTS; human neuronal cells, NF-kB reporter expression; stronger effect = higher value; fold change at 12.5 µM; hit rate 1.6% among 190,000; in the data active means fold change above about 3.3
STAT1 act: STAT1 signaling activators, primary screen, cell-based, HTS, luciferase reporter. NIH 3T3 STAT1-luciferase reporter, IFN-gamma, luminescence; 100% = IFN-gamma alone, no compound. activation (% of control), % at 5.5 µM. hit rate 2.6% among 200,000. AID 932, 2007;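 active means activation above the screen-wide mean activation plus 3 SD, cut at about 130% in these data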
APP 5'UTR act: activators of APP 5'UTR luciferase reporter, primary screen, SH-SY5Y cells; SH-SY5Y APP 5'UTR luciferase reporter, luminescence; zero percent = DMSO vehicle wells; activation, % at 2 µM; hit rate 1% among 190,000; AID 1276, 2008;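 active means activation above a set limit, based on mean plus 3 SD of controls, cut at about 140% in these data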
FLuc act counter: FLuc activators, initial screening, artefact control for FLuc-dependent activation tests, biochemical, ATPlite luminescence; 200,000 tested, under 10 active; activation factor at 10 µM; ATPlite luciferase biochemical, 10 min; 0 = ATP-free wells, 1 = DMSO control; AID 1027, 2008; Luciferin 4-monooxygenase (Photinus pyralis), P08659;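 active means luciferase activation factor, scaled between plate controls, of at least 2 with compound at 10 µM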
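Assay system: Luciferase/luciferin reagent mix; Medium: PBS as buffer for the ATP substrate; Dosing: test compounds dosed from 2 mM stocks in 100% DMSO; Times: 10 min, room temperature; Signal: luminescence from luciferase reaction; Read-out: luciferase activation; Controls: No-ATP low control, compound-free enzyme-plus-ATP high control.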
Hits are given with their value.

Screening CN(CC(O)Cn1cnc2c1c(=O)n(C)c(=O)n2C)c1ccccc1 (stereo not drawn) returned FLuc inh counter inactive, NF-kB neuron act inactive, STAT1 act inactive, APP 5'UTR act inactive and FLuc act counter inactive.
For COc1ccc(/C=C/C(=O)C2C(=O)C=C(C)OC2=O)cc1O (stereo not drawn) the results were FLuc inh counter 83, NF-kB neuron act inactive, STAT1 act inactive, APP 5'UTR act inactive and FLuc act counter inactive.
`Cc1ccc(-c2noc(CSc3nc(N)cc(N)n3)n2)cc1` gave FLuc inh counter inactive, NF-kB neuron act 3.4, STAT1 act inactive, APP 5'UTR act inactive and FLuc act counter inactive.
CC(C)N1CCC2(CC1)N=C(c1ccc3c(c1)OCO3)CC(c1cc(Cl)ccc1O)N2 (stereo not drawn) was read as FLuc inh counter inactive, NF-kB neuron act 4.7, STAT1 act inactive, APP 5'UTR act inactive and FLuc act counter inactive.
For COCC(C)n1c(C)cc(C(=O)COC(=O)/C=C/c2cccc(F)c2)c1C (stereo not drawn) the results were FLuc inh counter inactive, NF-kB neuron act inactive, STAT1 act inactive, APP 5'UTR act inactive and FLuc act counter inactive.
`c1cc2c(cc1Nc1nc(-c3ccc4c(c3)OCO4)cs1)OCCO2` gave FLuc inh counter inactive, NF-kB neuron act inactive, STAT1 act 137, APP 5'UTR act inactive and FLuc act counter inactive.
CCCC(=O)OCC(=O)Nc1ccc2[nH]c(=O)[nH]c2c1 was read as FLuc inh counter inactive, NF-kB neuron act inactive, STAT1 act inactive, APP 5'UTR act inactive and FLuc act counter inactive.
Screening Fc1ccc(-c2nc3c(Cl)cc(C(F)(F)F)cn3c2Cl)cc1 returned FLuc inh counter inactive, NF-kB neuron act inactive, STAT1 act inactive, APP 5'UTR act inactive and FLuc act counter inactive.
Screening COc1ccc(CCN(C(=O)c2cccc(F)c2)C2CC(=O)N(c3ccc(OC)cc3)C2=O)cc1 (stereo not drawn) returned FLuc inh counter inactive, NF-kB neuron act inactive, STAT1 act inactive, APP 5'UTR act inactive and FLuc act counter inactive.
COc1ccc(NC(=O)c2cccc([N+](=O)[O-])c2)cc1 was read as FLuc inh counter inactive, NF-kB neuron act inactive, STAT1 act inactive, APP 5'UTR act inactive and FLuc act counter inactive.
`COc1ccc2cc(/C(C)=N/NC(=O)C3CC3)ccc2c1` gave FLuc inh counter inactive, NF-kB neuron act inactive, STAT1 act 146.7, APP 5'UTR act inactive and FLuc act counter inactive.
For CN(C(=O)c1ccccc1)c1nc2ccccc2s1 the results were FLuc inh counter 84, NF-kB neuron act 4.1, STAT1 act 139, APP 5'UTR act 215 and FLuc act counter inactive.
For CC(=O)Nc1ccc(N=Cc2c(O)c(C(=O)Nc3ccccc3)cc3ccccc23)cc1 the results were FLuc inh counter 94.9, NF-kB neuron act inactive, STAT1 act inactive, APP 5'UTR act inactive and FLuc act counter inactive.
CCCCCC(=O)Nc1nc2ccccc2[nH]1 was read as FLuc inh counter inactive, NF-kB neuron act inactive, STAT1 act 129, APP 5'UTR act inactive and FLuc act counter inactive.
For C=CCOC(=O)/C(=C\c1ccccc1)NC(=O)c1ccc(C)cc1 the results were FLuc inh counter inactive, NF-kB neuron act inactive, STAT1 act 132, APP 5'UTR act inactive and FLuc act counter inactive.
For Cc1ccc(SCC(=O)Nc2ccc(F)cc2[N+](=O)[O-])cc1C the results were FLuc inh counter inactive, NF-kB neuron act inactive, STAT1 act inactive, APP 5'UTR act inactive and FLuc act counter inactive.
Screening Cc1ccc(-c2cc3nc(C)cc(C)n3n2)cc1 returned FLuc inh counter inactive, NF-kB neuron act 5.1, STAT1 act 134, APP 5'UTR act 171 and FLuc act counter inactive.
O=C(NN=C1C2CC3CC1CC(Cl)(C3)C2)c1ccccn1 was read as FLuc inh counter inactive, NF-kB neuron act inactive, STAT1 act inactive, APP 5'UTR act 159 and FLuc act counter inactive.
For O=C(O)/C=C/c1cccc(NC(=O)c2ccc(Cl)cc2)c1 the results were FLuc inh counter 68, NF-kB neuron act inactive, STAT1 act inactive, APP 5'UTR act inactive and FLuc act counter inactive.
COc1ccc(CNC(=O)Nc2ccc3c(c2)N(C)C(=O)CS3)cc1 was read as FLuc inh counter inactive, NF-kB neuron act inactive, STAT1 act inactive, APP 5'UTR act inactive and FLuc act counter inactive.
For CC(=O)Nc1ccc2oc(-c3cc(F)c(F)cc3Cl)nc2c1 the results were FLuc inh counter inactive, NF-kB neuron act 6.1, STAT1 act 148, APP 5'UTR act inactive and FLuc act counter inactive.
For O=C1OC(c2ccccc2)=N/C1=C\N1CCCCC1 the results were FLuc inh counter inactive, NF-kB neuron act inactive, STAT1 act 143, APP 5'UTR act inactive and FLuc act counter inactive.
For N#Cc1c(SCc2nc3ccccc3[nH]2)nc2c(c1C(F)(F)F)CCC2 the results were STAT1 act inactive and APP 5'UTR act inactive.
Screening Nc1ccc(-c2cnc(-c3ccc(N)cc3)nc2)cc1 returned FLuc inh counter 74.5, NF-kB neuron act 4.77, STAT1 act 137.4, APP 5'UTR act inactive and FLuc act counter inactive.
Screening Cc1csc(NC(=O)c2cc3c(s2)CCCC3)n1 returned FLuc inh counter 94, NF-kB neuron act inactive, STAT1 act inactive, APP 5'UTR act 165 and FLuc act counter inactive.
CC(Sc1ccc(Cl)cc1)C(=O)Nc1ccc2c(c1)OCO2 (stereo not drawn) was read as FLuc inh counter inactive, NF-kB neuron act inactive, STAT1 act inactive, APP 5'UTR act inactive and FLuc act counter inactive.
For O=C(Nc1ccccc1Cl)c1ccc(Cl)cc1Cl the results were FLuc inh counter inactive, NF-kB neuron act inactive, STAT1 act inactive, APP 5'UTR act inactive and FLuc act counter inactive.
For CC(=O)c1sc(NC(=O)c2ccco2)nc1-c1ccccc1 the results were FLuc inh counter inactive, NF-kB neuron act inactive, STAT1 act inactive, APP 5'UTR act inactive and FLuc act counter inactive.
For COCCn1c(C)cc(C(=O)COC(=O)c2n[nH]c3ccccc23)c1C the results were FLuc inh counter 94, NF-kB neuron act inactive, STAT1 act inactive, APP 5'UTR act inactive and FLuc act counter inactive.
COCC(=O)n1nc(-c2ccc(C)cc2)nc1NCc1ccc(F)cc1 was read as FLuc inh counter inactive, NF-kB neuron act inactive, STAT1 act inactive, APP 5'UTR act inactive and FLuc act counter inactive.
Screening O=C1OC(C(=O)Nc2ccccc2)Cc2ccccc21 (stereo not drawn) returned FLuc inh counter inactive, NF-kB neuron act inactive, STAT1 act inactive, APP 5'UTR act inactive and FLuc act counter inactive.
`C(=N\Nc1nc2ccccc2[nH]1)/c1c[nH]c2ccccc12` gave FLuc inh counter inactive, NF-kB neuron act inactive, STAT1 act 130, APP 5'UTR act inactive and FLuc act counter inactive.
`O=C(O)/C=C1\NC(=O)c2ccccc21` gave FLuc inh counter inactive, NF-kB neuron act inactive, STAT1 act inactive, APP 5'UTR act inactive and FLuc act counter inactive.
O=[N+]([O-])c1ccccc1N/N=C/c1c[nH]c2ccccc12 was read as FLuc inh counter inactive, NF-kB neuron act 4.2, STAT1 act 151, APP 5'UTR act 173 and FLuc act counter inactive.
